A short description of data set [1]: Growth inhibition of mouse Hepa-1c1c7 cells by crystal violet staining. The settings on record: for IC50: Mus musculus, Hepa-1c1c7; for Activity: mouse, hepa-1c1c7. The format is cell-based. In short, it runs like this: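 Hepa 1c1c7 cells seeded at 4000 cells/mL and grown 24 h at 37 °C, then medium changed. Compounds added in 10% DMSO, serially diluted over 0.15-20 µg/mL, and exposed 48 h. Viability read by crystal violet staining at 595 nm. IC50 taken as the half-maximal inhibitory concentration of cell viability.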

Data set [2] is described as follows: Chemoprevention index, ratio of IC50 for mouse Hepa-1c1c7 cells to drug level required to induce 4-fold increase in quinone reductase activity in mouse Hepa-1c1c7 cells. It is filed as functional. A digest of the protocol: (§1)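 Hepa 1c1c7 cells seeded at 4000 cells/mL, grown 24 h at 37 °C under CO2, then medium changed. Compounds added in 10% DMSO, serially diluted over 0.15-20 µg/mL, and incubated a further 48 h. QR measured as NADPH-dependent, menadiol-mediated MTT reduction to formazan. Protein by crystal violet at 595 nm in duplicate plates. Specific activity expressed relative to solvent control. CD = concentration giving 2-fold activity, CQ = 4-fold. CI = IC50/CD or IC50/CQ.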

The nature of data set [3]: Chemoprevention index, ratio of IC50 for mouse Hepa-1c1c7 cells to drug level required to double specific quinone reductase activity in mouse Hepa-1c1c7 cells. It is filed as functional. A digest of the protocol: as §1

The results in this text go back to ChEMBL document CHEMBL1148136, “Induction of quinone reductase by withanolides” (J Nat Prod, 2002).

The structures appear in SMILES notation.

In data set [1], `C[C@H]1C[C@H]([C@](C)(O)[C@H]2CC[C@H]3[C@@H]4C[C@H]5O[C@]56[C@@H](O)C=CC(=O)[C@]6(C)[C@H]4CC[C@]23C)OC(=O)[C@@H]1C` displayed a half-inhibitory concentration (IC50) of 5.5 µM. In addition, the Ratio was 1.4 in data set [2] and 7.8 in data set [3]. Consider `CC1=C(C)C(=O)O[C@@H]([C@]2(C)OC(O)[C@]34CC[C@H]5[C@@H](C[C@H]6O[C@]67[C@@H](O)C=CC(=O)[C@]57C)[C@@H]3CC[C@H]24)C1` (some centres not stated) [WITHAPHYSALIN F], for which the half-inhibitory concentration (IC50) in data set [1] was determined as 4.15 µM. This lies in the single-digit micromolar range. The compound `CC1=C(C)C(=O)O[C@@H]([C@]2(C)OC(O)[C@]34CC[C@H]5[C@@H](CC=C6[C@@H](O)C=CC(=O)[C@@]65C)[C@@H]3CC[C@H]24)C1` (some centres not stated) [WITHAPHYSALIN G] had an IC50 in data set [1] of 9.83 µM. Moreover, in data set [3], the Ratio was found to be 19.3. `CC1=C(C)C(=O)O[C@@H]([C@@H](C)[C@@]2(O)CC[C@H]3[C@@H]4C[C@H]5O[C@]56CCCC(=O)[C@]6(CO)[C@H]4CC[C@@]32C)C1` [JABOROSALACTONE O] showed an IC50 in data set [1] above 42.3 µM. The Ratio in data set [3] is above 27.8. In the case of `CC(=O)O[C@H]1C=CC(=O)[C@]2(C)[C@H]3CC[C@]45C(=O)O[C@@](C)([C@H]6C[C@H](C)[C@@H](C)C(=O)O6)[C@H]4CC[C@H]5[C@@H]3C[C@H]3O[C@]132`, in data set [1], it took 0.42 µM to reach half-maximal inhibition (IC50). Besides, the Ratio in data set [2] and in data set [3] was above 1.5 throughout.

`C[C@H]1C[C@H]([C@](C)(O)[C@H]2[C@@H](O)C[C@H]3[C@@H]4C[C@H]5O[C@]56[C@@H](O)C=CC(=O)[C@]6(C)[C@H]4CC[C@]23C)OC(=O)[C@@H]1C` [WITHAPHYSACARPIN] registered a half-maximal inhibitory concentration (IC50) in data set [1] of 4.8 µM. Further, the Ratio in data set [2] worked out at 2.5; in data set [3] it was 11.1. `CC1=C(C)C(=O)O[C@@H](/C(C)=C2\[C@@H](O)C[C@H]3[C@@H]4[C@@H]5O[C@@H]5[C@@]5(O)CC=CC(=O)[C@]5(C)[C@H]4CC[C@]23C)C1` [EXODECONOLIDE A] had an IC50 in data set [1] above 42.7 µM. Moreover, the Ratio in data set [3] was above 2.7.

Take `CC1=C(C)C(=O)O[C@@H](/C(C)=C2\[C@H](O)C[C@H]3[C@@H]4[C@@H]5O[C@@H]5[C@@]5(O)CC=CC(=O)[C@]5(C)[C@H]4CC[C@]23C)C1` [EXODECONOLIDE B]: the IC50 in data set [1] was above 42.7 µM. Also, in data set [3], the Ratio is above 2.6. Consider `CC1=C(C)C(=O)O[C@@H]([C@@H](C)[C@@]2(O)CC[C@H]3[C@@H]4C[C@H]5O[C@]56CC=CC(=O)[C@]6(CO)[C@H]4CC[C@@]32C)C1` [JABOROSALACTONE L], for which, in data set [1], the Activity entry is recorded as “Not Active”. For the compound `CC(=O)O[C@H]1C=CC(=O)[C@]2(C)[C@H]3CC[C@]45C(O)O[C@@](C)([C@H]6C[C@H](C)[C@@H](C)C(=O)O6)[C@H]4CC[C@H]5[C@@H]3C[C@H]3O[C@]132` (some centres not stated), half-maximal inhibition in data set [1] (IC50) was put at 0.39 µM. Moreover, the Ratio in data set [2] and in data set [3] was above 1.4 in each case.

In data set [1], `CC1=C(CO)C(=O)O[C@@H]([C@@H](C)[C@H]2CC[C@H]3[C@@H]4C[C@@H](O)C5=CC=CC(=O)[C@]5(C)[C@H]4CC[C@]23C)C1` [JABOROSALACTONE B] showed an IC50 of 38.5 µM. The Ratio in data set [2] is on record as 26.9; in data set [3], 11.1.

The compound `CO[C@@H]1O[C@@](C)([C@H]2CC(C)=C(C)C(=O)O2)[C@H]2CC[C@H]3[C@@H]4CC=C5C(=O)C=CC(=O)[C@]5(C)[C@H]4CC[C@]123` [WITHAPHYSALIN K] had a half-maximal inhibitory concentration (IC50) in data set [1] of 7.29 µM. The compound `CC1=C(C)C(=O)O[C@@H]([C@@H](C)[C@H]2CC[C@H]3[C@@H]4[C@@H]5O[C@@H]5[C@@]5(O)CC=CC(=O)[C@]5(C)[C@H]4C[C@H](O)[C@]23C)C1` [WITHAFEROXOLIDE] yielded an IC50 in data set [1] above 42.5 µM. In data set [3], the Ratio is listed as above 2.9.

In turn, `CC1=C(C)C(=O)O[C@@H]([C@](C)(O)[C@H]2CC[C@H]3[C@@H]4C[C@H]5O[C@]56[C@@H](O)C=CC(=O)[C@]6(C)[C@H]4CC[C@]23CO)C1` yielded an IC50 in data set [1] of 1.93 µM. Further, the Ratio is listed as 3.5 in data set [2] and 7.2 in data set [3]. Compound `CC(=O)C1=CC[C@H]2[C@@H]3[C@@H]4O[C@@H]4[C@@]4(O)CC=CC(=O)[C@]4(C)[C@H]3CC[C@]12C` showed a concentration for half-maximal inhibition (IC50) in data set [1] above 58.4 µM. Further, the Ratio in data set [3] is on record as above 1.7.

Take `CC(=O)O[C@@H]1[C@H]2[C@@H]3CC[C@H]([C@@](C)(O)[C@H]4CC(C)=C(C)C(=O)O4)[C@@]3(C)CC[C@@H]2[C@@]2(C)C(=O)C=C[C@H](OC(C)=O)[C@]23O[C@H]13`: the IC50 in data set [1] is 0.33 µM. Moreover, the Ratio in data set [3] was 1.3. The corresponding values for `CC1=C(C)[C@]2(OC1=O)[C@H](O)[C@@H](C)[C@]1(O)CC[C@H]3[C@@H]4C[C@@H](O)[C@@]5(Cl)CC=CC(=O)[C@]5(C)[C@H]4C[C@@]2(O)[C@@]31C` [JABOROSALACTONE 10] are above 38 µM and above 5.2. `CC(=O)O[C@H]1C=CC(=O)[C@@]2(C)C1=C[C@H](OC(C)=O)[C@@H]1[C@@H]2CC[C@]2(C)[C@@H]([C@@](C)(O)[C@H]3CC(C)=C(C)C(=O)O3)CC[C@@H]12` yielded an IC50 in data set [1] of 0.81 µM. Besides, the Ratio in data set [3] is above 3. In data set [1], `CO[C@]12CC=CC(=O)[C@]1(C)[C@H]1C[C@@]3(O)[C@@]4(C)[C@@H](CC[C@@]4(O)[C@H](C)[C@@H](O)[C@]34OC(=O)C(C)=C4C)[C@@H]1C[C@H]2O` [JABOROSALACTONE 12] returned an IC50 above 39 µM. In addition, the Ratio in data set [3] was above 4.2. Take `CC1=C(C)C(=O)O[C@@H]([C@@H]2CO[C@@]3(O)C[C@H]4[C@@H](C[C@@H](O)[C@@]5(O)CC=CC(=O)[C@]45C)[C@@H]4CC[C@]2(O)[C@]43C)C1` [JABOROSALACTONE S]: the IC50 in data set [1] was above 39.8 µM. In the case of `CC1=C(C)C(=O)O[C@@H]([C@@H](C)[C@@]2(O)CC[C@H]3[C@@H]4[C@@H]5O[C@@H]5[C@@]5(O)CC=CC(=O)[C@]5(C)[C@H]4CC[C@@]32C)C1` [WITHANONE], the Activity entry in data set [1] is “Not Active”. `CC(=O)O[C@@H]1O[C@@](C)([C@H]2CC(C)=C(C)C(=O)O2)[C@H]2CC[C@H]3[C@@H]4CC=C5[C@@H](OC(C)=O)C=CC(=O)[C@]5(C)[C@H]4CC[C@]123` returned an IC50 in data set [1] of 5.1 µM. The same measure, in the same setting: for `CC1=C(C)C(=O)O[C@@H]([C@](C)(O)[C@H]2CC[C@H]3[C@@H]4[C@@H]5O[C@@H]5[C@@]5(O)CC=CC(=O)[C@]5(C)[C@H]4CC[C@]23C)C1` [WITHANOLIDE A] the value was above 42.5 µM. The compound `C[C@@H](c1cc(O)c2c(c1)CC[C@H]1[C@H]2C[C@@H]2O[C@@]23CC=CC(=O)[C@]13C)[C@@H]1C[C@@H]2O[C@@H]2[C@H](O)O1` [SALPICHROLIDE G] had an IC50 in data set [1] above 42.9 µM. Further, the Ratio in data set [3] was above 3.7. In the same order, the values of `CC1=C(C)C(=O)O[C@@H]([C@]2(C)OC(=O)[C@]34CC[C@H]5[C@@H](CC=C6[C@@H](O)C=CC(=O)[C@@]65C)[C@@H]3CC[C@H]24)C1` [WITHAPHYSALIN J] are 11 µM and 28.1. Regarding `CO[C@@H]1O[C@@](C)([C@H]2CC(C)=C(C)C(=O)O2)[C@H]2CC[C@H]3[C@@H]4CC=C5[C@@H](O)C=CC(=O)[C@]5(C)[C@H]4CC[C@]123` [WITHAPHYSALIN H], the 50% inhibitory concentration (IC50) in data set [1] is 5.21 µM. The Ratio in data set [3] is on record as 10.

With `CO[C@H]1O[C@@](C)([C@H]2CC(C)=C(C)C(=O)O2)[C@H]2CC[C@H]3[C@@H]4CC=C5C(=O)C=CC(=O)[C@]5(C)[C@H]4CC[C@]123` [WITHAPHYSALIN L], the concentration for half-maximal inhibition (IC50) in data set [1] amounted to 0.65 µM. In turn, `CC1=C(C)C(=O)O[C@@H]([C@](C)(O)[C@H]2CC[C@H]3[C@@H]4[C@@H](O)[C@H]5O[C@]56[C@@H](O)C=CC(=O)[C@]6(C)[C@H]4CC[C@]23C)C1` came in with an IC50 in data set [1] of 1.27 µM. Further, in data set [3], the Ratio is 2.5. In turn, `CO[C@H]1O[C@@](C)([C@H]2CC(C)=C(C)C(=O)O2)[C@H]2CC[C@H]3[C@@H]4CC=C5[C@@H](O)C=CC(=O)[C@]5(C)[C@H]4CC[C@]123` [WITHAPHYSALIN I] registered an IC50 in data set [1] of 5.27 µM. In addition, in data set [3], the Ratio is listed as 5.1.

In data set [1], `C[C@@H](c1ccc2c(c1)CC[C@H]1[C@H]2C[C@@H]2O[C@@]23CC=CC(=O)[C@]13C)[C@@H]1C[C@@H]2O[C@@H]2[C@H](O)O1` [SALPICHROLIDE A] gave an IC50 above 42.9 µM. Besides, the Ratio in data set [3] was above 4.

Regarding `C[S+]([O-])CCCCN=C=S` (configuration not stated) [SULFORAPHANE], the Ratio in data set [2] worked out at 1.1; in data set [3], 23.9. For the compound `CC1=C(CO)C(=O)O[C@@H]([C@@H](C)[C@H]2CC[C@H]3[C@@H]4C[C@@H](O)[C@@]5(O)CC=CC(=O)[C@]5(C)[C@H]4CC[C@]23C)C1` [JABOROSALACTONE D], the IC50 in data set [1] was above 42.3 µM. The Ratio in data set [3] was above 1.7.

One may read the IC50 as the concentration needed to halve the response being measured. Low values mean greater potency, high ones weaker potency.
